Experimental data from different studies.
Each line is one published result; the experiments were not run side by side.
CDK8: Cyclin-dependent kinase 8 (CDK8, Homo sapiens, UniProt P49336)
CDK8 with cyclin C: Cyclin-dependent kinase 8, with cyclin C (CDK8, Homo sapiens, UniProt P49336)

| SMILES | target | test | conditions | quantity | value |
| --- | --- | --- | --- | --- | --- |
| CN1CCN(C(=O)c2ccc3cc(CCNc4ccnc5ccc(C#N)cc45)ccc3c2)CC1 | CDK8 | binding, competition with immobilised ligand | 2 µM | inhibition | > 85% |
| CN1CCC2(CC1)NC(=O)c1c(c3ccc(Cl)c(Cl)c3n1C)C2C#N (racemic) | CDK8 | thermal stability, DSF | 10 µM | ΔTm | 1.8 °C |
| O=C(Nc1cnn(-c2csc(C(=O)NC3COC3)c2)c1)Nc1ccccc1Cl | CDK8 with cyclin C | enzyme activity, inhibitor | 5 µM | remaining activity | 101% |
| O=C(O)[C@H]1[C@H](Cn2nnc3ccccc3c2=O)CC[C@@H]1C(=O)c1ccc(OCCC2CCOCC2)cc1 | CDK8 | cell-free assay, competition with immobilised ligand | 1 µM | remaining binding | 100% |
| CCOc1cc(-c2nncn2C)ccc1Nc1ncc2cc(C)nc(NCC(C)(C)C)c2n1 | CDK8 with cyclin C | cell-free assay, TR-FRET | 1 µM | inhibition | ≤ 15% |
| Cn1c2c(c3ccc(Cl)c(Cl)c31)C(C#N)C1(CCNCC1)NC2=O (racemic) | CDK8 | thermal stability, DSF | 10 µM | ΔTm | 2.2 °C |
| O=C(Nc1cnn(-c2csc(C(=O)NC3COC3)c2)c1)Nc1c(F)cccc1Cl | CDK8 with cyclin C | enzyme activity, inhibitor | 5 µM | remaining activity | 99% |
| C[C@H](c1ccnc(Nc2nc3ccc(-c4cc(N(C)C)ncn4)cc3[nH]2)c1)N1CCN(C(=O)CC(F)(F)F)CC1 | CDK8 | cell-free assay, competition with immobilised ligand | 0.1 µM | remaining binding | 96% |
| CCN1CCC2(CC1)NC(=O)c1c(c3ccc(Cl)c(Cl)c3n1C)C2C#N (racemic) | CDK8 | thermal stability, DSF | 10 µM | ΔTm | 1.2 °C |
| CC(C)(C)c1nc2c(s1)c1nc(N)ncc1c1ccc(NS(=O)(=O)c3c(F)cccc3F)c(F)c12 | CDK8 with cyclin C | enzyme activity, inhibitor, radiometric | 1 µM | remaining activity | 100% |
| CCC(=O)N[C@H]1CC[C@@H](C(=O)N(C)c2ccc(-c3nc4ccccc4o3)cc2)C1 | CDK8 | cell-free assay, competition with immobilised ligand | 1 µM | remaining binding | 100% |
| Cn1c2c(Cl)c(Cl)ccc2c2cn[nH]c(=O)c21 | CDK8 | thermal stability, DSF | 10 µM | ΔTm | 1 °C |
| Cc1c(NC(=O)c2cc(C(N)=O)nc3cc(F)ccc23)c(C(F)(F)F)nn1Cc1ccc(C(C)(C)C)cc1 | CDK8 | cell-free assay, competition with immobilised ligand | 1 µM | remaining binding | 100% |
| COc1ccnn2ncc(-c3ccnc(N(C)C)n3)c12 | CDK8 | binding | 1 µM | remaining binding | 100% |
